What was measured:
Enterovirus A71 [1] = experiment: Inhibitory activity against Human enterovirus 71 strain 4643 using plaque reduction assay; type: functional, organism-based; conditions: Enterovirus A
Method in brief: (§1)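 EV71 strain 4643 titrated by plaque reduction in human rhabdomyosarcoma (RD) cells. Values are means of triplicate wells, and each experiment was run at least twice.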

[2] = Cytotoxicity against Human rhabdomyosarcoma cells using plaque reduction assay; type: functional
Method in brief: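 Cytotoxicity was measured in human rhabdomyosarcoma (RD) cells. Values are means of triplicate wells from experiments done at least twice.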

Enterovirus A71 [3] = experiment: Inhibitory activity against human enterovirus 71 strain 4643 using plaque reduction assay; type: functional, organism-based; conditions: Enterovirus A; method in brief: as §1
Enterovirus A71 [4] = experiment: Inhibitory activity against Human Enterovirus 71 (1743) B using plaque reduction assay; type: functional, organism-based; conditions: Enterovirus A
Method in brief: (§2)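 Panel screen by plaque reduction against representative human enteroviruses and rhinoviruses. Each value is a mean of triplicate wells, with all experiments performed at least twice.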

Enterovirus A71 [5] = experiment: Inhibitory activity against Human Enterovirus 71 (2086) C using plaque reduction assay; type: functional, organism-based; conditions: Enterovirus A; method in brief: as §2
Enterovirus A71 [6] = experiment: Inhibitory activity against Human Enterovirus 71 (2231) C using plaque reduction assay; type: functional, organism-based; conditions: Enterovirus A; method in brief: as §2
Enterovirus A71 [7] = experiment: Inhibitory activity against Human Enterovirus 71 (4643) C using plaque reduction assay; type: functional, organism-based; conditions: Enterovirus A; method in brief: as §2
Enterovirus A71 [8] = experiment: Inhibitory activity against Human Enterovirus 71 (BrCr) A using plaque reduction assay; type: functional, organism-based; method in brief: as §2
rhinovirus A2 = experiment: Inhibitory activity against Human rhinovirus 2 using plaque reduction assay; type: functional, organism-based, Human rhinovirus sp.; conditions: Rhinovirus A; method in brief: as §2
rhinovirus B14 = experiment: Inhibitory activity against Human rhinovirus 14 using plaque reduction assay; type: functional, organism-based, Human rhinovirus sp.; conditions: Rhinovirus B; method in brief: as §2
Echovirus = experiment: Inhibitory activity against Echovirus 29 using plaque reduction assay; type: functional, organism-based; method in brief: as §2
Coxsackievirus [9] = experiment: Inhibitory activity against Coxsackievirus A9 using plaque reduction assay; type: functional, organism-based; method in brief: as §2
Coxsackievirus [10] = experiment: Inhibitory activity against Coxsackievirus B1 using plaque reduction assay; type: functional, organism-based; method in brief: as §2
Coxsackievirus [11] = experiment: Inhibitory activity against Coxsackievirus B2 using plaque reduction assay; type: functional, organism-based; method in brief: as §2
Coxsackievirus [12] = experiment: Inhibitory activity against Coxsackievirus B3 using plaque reduction assay; type: functional, organism-based; method in brief: as §2
Coxsackievirus [13] = experiment: Inhibitory activity against Coxsackievirus B4 using plaque reduction assay; type: functional, organism-based; method in brief: as §2
Coxsackievirus [14] = experiment: Inhibitory activity against Coxsackievirus B5 using plaque reduction assay; type: functional, organism-based; method in brief: as §2
Coxsackievirus [15] = experiment: Inhibitory activity against Coxsackievirus B6 using plaque reduction assay; type: functional, organism-based; method in brief: as §2
Coxsackievirus [16] = experiment: Inhibitory activity against Coxsackievirus A16 using plaque reduction assay; type: functional, organism-based; method in brief: as §2
Coxsackievirus [17] = experiment: Inhibitory activity against Coxsackievirus A24 using plaque reduction assay; type: functional, organism-based; method in brief: as §2
Enterovirus D68 = experiment: Inhibitory activity against Human Enterovirus 68 using plaque reduction assay; conditions: Enterovirus D
Enterovirus = experiment: Inhibitory activity against Enterovirus 68 using plaque reduction assay; type: functional, organism-based; method in brief: as §2
Coxsackievirus [18] = experiment: Inhibitory activity against Coxsackievirus A10 using plaque reduction assay; type: functional, organism-based; method in brief: as §2
Enterovirus A71 [19] = experiment: Inhibitory activity against human Enterovirus 71 (1743) B using plaque reduction assay; type: functional, organism-based; conditions: Enterovirus A; method in brief: as §2
Enterovirus A71 [20] = experiment: Inhibitory activity against human Enterovirus 71 (2086) C using plaque reduction assay; type: functional, organism-based; conditions: Enterovirus A; method in brief: as §2
Enterovirus A71 [21] = experiment: Inhibitory activity against human Enterovirus 71 (2231) C using plaque reduction assay; type: functional, organism-based; conditions: Enterovirus A; method in brief: as §2
Enterovirus A71 [22] = experiment: Inhibitory activity against human Enterovirus 71 (4643) C using plaque reduction assay; type: functional, organism-based; conditions: Enterovirus A; method in brief: as §2
Enterovirus A71 [23] = experiment: Inhibitory activity against human Enterovirus 71 (BrCr) A using plaque reduction assay; type: functional, organism-based; method in brief: as §2

Row | IC50 (Enterovirus A71 [1]) [µM] | IC50 (Enterovirus A71 [4]) [µM] | IC50 (Enterovirus A71 [5]) [µM] | IC50 (Enterovirus A71 [6]) [µM] | IC50 (Enterovirus A71 [7]) [µM] | IC50 (Enterovirus A71 [8]) [µM] | IC50 (rhinovirus A2) [µM] | IC50 (rhinovirus B14) [µM] | IC50 (Echovirus) [µM] | IC50 (Coxsackievirus [9]) [µM] | IC50 (Coxsackievirus [10]) [µM] | IC50 (Coxsackievirus [11]) [µM] | IC50 (Coxsackievirus [12]) [µM] | IC50 (Coxsackievirus [13]) [µM] | IC50 (Coxsackievirus [14]) [µM] | IC50 (Coxsackievirus [15]) [µM] | IC50 (Coxsackievirus [16]) [µM] | IC50 (Coxsackievirus [17]) [µM] | IC50 (Enterovirus) [µM] | SMILES | CC50 [2] [µM] | other results
1 | 0.04 |  |  |  |  |  |  |  |  |  |  |  |  |  |  |  |  |  |  | CC(C)(CCOc1ccc(-c2ccc(Cl)cc2)cc1)CCN1CCN(c2ccncc2)C1=O | > 25 | 
2 | 0.003 | 0.026 | 0.008 | 0.024 | 0.003 | 0.033 | > 25 | > 25 | 1.3 | 0.019 | > 25 | > 25 | > 25 | 1.25 | 4.85 | > 25 | 6.92 | > 25 |  | C[C@H](CCOc1ccc(-c2ccc(Cl)cc2)cc1)CCN1CCN(c2ccncc2)C1=O | > 25 | IC50 (Enterovirus A71 [3]): 0.003 µM; IC50 (Enterovirus D68): > 25 µM
3 | 0.033 | 0.17 | 0.049 | 0.16 | 0.033 | 0.32 | > 25 | > 25 | 1.47 | 0.15 | > 25 | > 25 | > 25 | 2.05 | 2.08 | > 25 | > 25 | > 25 | > 25 | C[C@@H](CCOc1ccc(-c2ccc(Cl)cc2)cc1)CCN1CCN(c2ccncc2)C1=O | > 25 | IC50 (Coxsackievirus [18]): > 25 µM
4 | 0.054 |  |  |  |  |  | > 25 | > 25 | 0.39 |  | > 25 | > 25 | > 25 | 1.3 |  | > 25 | > 25 |  | > 25 | O=C1N(CCCCCOc2ccc(-c3ccc(Cl)cc3)cc2)CCN1c1ccncc1 | > 25 | IC50 (Enterovirus A71 [19]): 0.092 µM; IC50 (Enterovirus A71 [20]): 0.043 µM; IC50 (Enterovirus A71 [21]): 0.092 µM; IC50 (Enterovirus A71 [22]): 0.054 µM; IC50 (Enterovirus A71 [23]): 0.13 µM; IC50 (Coxsackievirus [18]): > 25 µM

Source: ChEMBL document CHEMBL1141044, “Synthesis and antipicornavirus activity of (R)- and (S)-1-[5-(4'-chlorobiphenyl-4-yloxy)-3-methylpentyl]-3-pyridin-4-yl-imidazolidin-2-one” (Bioorg Med Chem Lett, 2005)
